# Assay results published in ChEMBL document CHEMBL1122927, “Metabolism of the nigrostriatal toxin 1-methyl-4-phenyl-1,2,3,6-tetrahydropyridine by liver homogenate fractions” (J Med Chem, 1985).
# Legend:
# Assay type in all cases: ADME
# Details in all cases: microsomes
# Oryctolagus cuniculus [1] = organism: Oryctolagus cuniculus; experiment: Formation of metabolite by rabbit liver microsomal preparation in absence of NADPH, at 2 hours
# Summary of the method: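 Rabbit liver microsomes (2–3 mg protein/mL), 100 mM Hepes pH 7.6, 0.5–1.0 mM MPTP, with the NADPH-generating system omitted; 37 °C for 2 h. Stopped with cold acetonitrile and centrifuged. Nor and N-oxide products measured by reverse-phase HPLC at 254 nm as nmol/mL per 2 h.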
# Oryctolagus cuniculus [2] = organism: Oryctolagus cuniculus; experiment: Formation of metabolite by rabbit liver microsomal preparation in presence of Co-O2 (90:10),at 2 hour
# Summary of the method: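 Buffer was saturated with CO-O2 (90:10), and incubation ran in sealed vials under that gas. Rabbit liver microsomes (2–3 mg protein/mL), 100 mM Hepes pH 7.6, NADPH-generating system, 0.5–1.0 mM MPTP, 37 °C, 2 h. Stopped with cold acetonitrile. Nor and N-oxide products quantified by reverse-phase HPLC (254 nm) as nmol/mL per 2 h.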
# Oryctolagus cuniculus [3] = organism: Oryctolagus cuniculus; experiment: Formation of metabolite by rabbit liver microsomal preparation in presence of N2,at 2 hour
# Summary of the method: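 Incubation under 100% N2, with N2-saturated buffer in sealed vials. Rabbit liver microsomes (2–3 mg protein/mL), 100 mM Hepes pH 7.6, NADPH-generating system, 0.5–1.0 mM MPTP, 37 °C, 2 h. Stopped with ice-cold acetonitrile. Nor and N-oxide products read by reverse-phase HPLC at 254 nm, expressed as nmol/mL per 2 h.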
# Oryctolagus cuniculus [4] = organism: Oryctolagus cuniculus; experiment: Formation of metabolite by rabbit liver microsomal preparation in presence of NADPH, at 2 hours
# Summary of the method: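 Male New Zealand white rabbit liver microsomes (100000g pellet, 2–3 mg protein/mL) in 100 mM Hepes pH 7.6 with an NADPH-generating system and 0.5–1.0 mM MPTP, in air, 37 °C, 2 h. Stopped with 2 volumes ice-cold acetonitrile, then centrifuged. Reverse-phase HPLC (acetonitrile/100 mM acetic acid 65:35, pH 5.6, 254 nm) quantified nor and N-oxide peaks as nmol/mL per 2 h.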
# Oryctolagus cuniculus [5] = organism: Oryctolagus cuniculus; experiment: Formation of metabolite by rabbit liver microsomal preparation in presence of SKF525A,at 2 hour
# Summary of the method: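 Rabbit liver microsomes were preincubated 5 min with SKF 525A (5 × 10⁻⁴ M) before MPTP (0.5–1.0 mM) was added. Run in 100 mM Hepes pH 7.6 with an NADPH-generating system, 2–3 mg protein/mL, 37 °C, 2 h. Stopped with cold acetonitrile. Nor and N-oxide products quantified by reverse-phase HPLC (254 nm) as nmol/mL per 2 h.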
SMILES,Amount of metabolite (Oryctolagus cuniculus [1]),Amount of metabolite (Oryctolagus cuniculus [2]),Amount of metabolite (Oryctolagus cuniculus [3]),Amount of metabolite (Oryctolagus cuniculus [4]),Amount of metabolite (Oryctolagus cuniculus [5])
C[N+]1([O-])CC=C(c2ccccc2)CC1 (stereo not given),0 nM ml-1,160 nM ml-1,0 nM ml-1,190 nM ml-1,170 nM ml-1
C1=C(c2ccccc2)CCNC1,0 nM ml-1,53 nM ml-1,16 nM ml-1,130 nM ml-1,70 nM ml-1
